High-throughput results as filed in PubChem BioAssay.
KCNQ1 act – human KCNQ1 channel potentiation or activation; P51787; CHO-K1 KCNQ1, thallium flux FluxOR fluorescence; stronger effect = higher value; B-score at 10 µM; actives 0.35% (n = 310,000);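 active = fluorescence ratio B-score, a plate-corrected score, at least three library SD, with initial intensity B-score within 5 SD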
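assay system = CHO-K1 cells stably expressing KCNQ1 | medium = assay buffer, equal DMSO in all wells | timing = 37 °C overnight plating, 90-min dark dye load, 20-min compound pretreatment | measured by = kinetic FluxOR thallium fluorescence, 10-s 1-Hz baseline, 110-s post-stimulus read | measure = fluorescence change relative to baseline, converted to B score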
KCNK3 block – human KCNK3 channel inhibition, primary screen. AID 602410. CHO-KCNK3 thallium flux, FluxOR fluorescence; stronger effect = lower value. B-score at 10 µM. actives 0.84% (n = 340,000). O14649;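 active = B-score under library mean minus 4 SD, starting fluorescence ratio at most library mean plus 5 SD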;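 also: more negative B-score means stronger inhibition of thallium flux through KCNK3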
hERG rescue – shields human hERG channel from block by proarrhythmic agents | Q12809 | CHO-hERG, FluxOR thallium flux, dofetilide IC70 present | activation (rescue from dofetilide block), less the hit threshold, % at 10 µM | actives 0.51% (n = 310,000) | AID 1511;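 active = activation above the mean of controls blocked by dofetilide plus 5 SD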;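 also: thallium influx through hERG after potassium depolarization seen as dye fluorescence rise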
Target sequence (Q12809 whole entry, looked up): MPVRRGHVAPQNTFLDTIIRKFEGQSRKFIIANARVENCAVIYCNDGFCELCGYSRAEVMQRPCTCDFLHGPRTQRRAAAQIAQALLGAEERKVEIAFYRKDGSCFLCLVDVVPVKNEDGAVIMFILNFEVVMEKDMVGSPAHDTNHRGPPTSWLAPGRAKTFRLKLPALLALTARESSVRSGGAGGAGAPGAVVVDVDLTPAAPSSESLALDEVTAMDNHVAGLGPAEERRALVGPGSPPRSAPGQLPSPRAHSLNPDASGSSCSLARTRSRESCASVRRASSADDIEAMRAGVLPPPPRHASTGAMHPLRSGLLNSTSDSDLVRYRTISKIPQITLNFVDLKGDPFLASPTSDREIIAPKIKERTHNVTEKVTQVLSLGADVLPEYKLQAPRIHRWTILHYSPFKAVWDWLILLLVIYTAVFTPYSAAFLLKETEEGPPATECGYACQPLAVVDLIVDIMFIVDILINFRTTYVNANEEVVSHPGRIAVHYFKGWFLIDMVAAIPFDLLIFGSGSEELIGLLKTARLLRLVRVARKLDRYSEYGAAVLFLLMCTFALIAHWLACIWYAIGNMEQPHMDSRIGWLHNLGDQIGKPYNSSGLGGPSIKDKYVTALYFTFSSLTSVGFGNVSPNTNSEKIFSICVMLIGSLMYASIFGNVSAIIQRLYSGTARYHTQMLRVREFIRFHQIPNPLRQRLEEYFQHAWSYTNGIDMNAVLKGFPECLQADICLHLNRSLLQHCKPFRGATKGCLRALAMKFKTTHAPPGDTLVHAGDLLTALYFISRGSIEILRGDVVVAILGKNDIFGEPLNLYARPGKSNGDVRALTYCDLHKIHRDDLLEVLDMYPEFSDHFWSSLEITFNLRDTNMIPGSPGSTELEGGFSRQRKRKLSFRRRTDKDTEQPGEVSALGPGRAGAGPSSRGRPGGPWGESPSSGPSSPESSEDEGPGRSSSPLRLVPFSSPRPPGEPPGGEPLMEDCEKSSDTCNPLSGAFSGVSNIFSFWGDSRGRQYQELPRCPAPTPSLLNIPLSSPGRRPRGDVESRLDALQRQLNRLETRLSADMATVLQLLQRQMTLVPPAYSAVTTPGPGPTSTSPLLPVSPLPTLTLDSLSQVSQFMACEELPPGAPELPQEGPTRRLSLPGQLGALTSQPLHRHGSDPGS
KCNK9 inh – inhibitors of human KCNK9 two-pore domain potassium channel. HEK293 KCNK9, FluxOR thallium flux fluorescence; stronger effect = lower value. Q9NPC2. B-score at 10 µM. actives 1.2% (n = 310,000);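 active = ratio B-score over 3 SD below the library mean, with starting fluorescence within 5 SD of its mean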;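 also: negative B-score means less thallium flux so channel inhibition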
KCNQ1 inh – inhibitors of human KCNQ1 potassium channel; P51787; CHO-K1 KCNQ1, FluxOR thallium flux fluorescence; stronger effect = higher value; actives 1.3% (n = 310,000); B-score at 10 µM;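 active = compounds whose thallium flux B-score, printed positive for inhibition, exceeds three library SD while starting fluorescence stays within three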;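 also: channel opened by potassium depolarization with thallium stimulus after 20 min compound exposure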
KCNK9 block conf – confirmation of human KCNK9 potassium channel inhibitors; shares compounds with KCNK9 inh; HEK293 KCNK9 cells, FluxOR thallium flux fluorescence; inhibition, % at 10 µM; actives 43% (n = 4,900);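 active = thallium signal inhibited by more than 5 SD of the compound-free buffer control wells, on both duplicate plates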;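 also: 0% = assay buffer control wells without compound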
Kir21 sel – mouse Kir2.1 off-target activity of KCNK9 modulators. shares compounds with KCNK9 inh. Kir2.1 cells, FluxOR thallium flux fluorescence. inhibition, % at 10 µM. actives 4% (n = 4,900). AID 492993;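 active = thallium signal drop more than 5 SD beyond the mean of the no-compound control wells, seen in both duplicate plates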;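 also: signal is fluorescence rise after thallium addition divided by baseline fluorescence; plate controls were assay buffer only for no effect and full block by chlorpromazine control for full effect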
HEK293 Tl ctr – second check of KCNK9 modulator effects in non-induced HEK293 cells; shares compounds with KCNK9 inh; FluxOR thallium flux; inhibition, % at 10 µM; actives 40% (n = 4,900); AID 492997;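 active = thallium signal drop beyond 5 SD of the untreated control mean, on both duplicate plates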;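 also: plate controls were buffer only IC0 wells for no effect and SID17386958 at its maximal inhibitory level for full effect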
* hit, by the source's call; i = inactive; / = no result shown. Only some compounds are listed: those with a hit (about 3.1% of all), similar ones and a draw of the others.

SMILES | KCNQ1 act | KCNK3 block | hERG rescue | KCNK9 inh | KCNQ1 inh | KCNK9 block conf | Kir21 sel | HEK293 Tl ctr
O=C(CCn1nnc2ccccc21)OCC(=O)c1ccc(F)cc1 | i | i | -2.6 | i | i | / | / | /
NC(=O)CC(NC(=O)c1ccc(Br)cc1)c1ccc(NC2CCCCCCC2)c([N+](=O)[O-])c1 (centres undefined) | i | i | -1.5 | -10.9* | i | i | i | 33.0%*
COc1ccc(OCCCCOc2ccccc2Cl)cc1 | i | i | -9.3 | i | i | / | / | /
Cc1nnc(-c2ccc(N3CCOCC3)c([N+](=O)[O-])c2)o1 | / | i | / | / | / | / | / | /
COc1ccc(C(=O)CC(=O)C(=O)Nc2cc(C)ccc2C)cc1 | i | i | -2.2 | i | i | / | / | /
CCOC(=O)c1ccc(N2C(=O)c3n[nH]c(-c4ccco4)c3C2c2cccc([N+](=O)[O-])c2)cc1 (centres undefined) | i | i | -8.3 | -9.44* | i | 64.0%* | i | 30.5%*
O=S(=O)(Nc1nc2ccccc2nc1Nc1cccc(S(=O)(=O)N2CCCCC2)c1)c1ccccc1 | i | i | -21.0 | i | i | i | i | 25.0%*
Cc1ccc(NC(=S)NNC(=O)c2cccc([N+](=O)[O-])c2)cc1Cl | i | i | -14.4 | i | 8* | i | i | i
COc1ccccc1N1CCN(C(=O)c2coc(=O)c(Br)c2)CC1 | i | i | -12.5 | i | i | / | / | /
CCOC(=O)c1c(-c2ccc(-c3ccccc3)cc2)csc1NC(=O)CNCCN(C)C | i | i | -30.8 | -10.5* | 6* | 57.0%* | 32.0%* | 29.0%*
Cc1ccc(-c2ccc(C(=O)O)[nH]2)cc1 | i | i | -12.0 | i | i | / | / | /
COc1ccc(S(=O)(=O)Nc2c(C)nc3nc(C)[nH]n3c2=O)cc1 | i | i | -6.1 | i | i | i | i | i
CCOC(=O)c1sc2nc(CC(=O)OC)nc(N3CCN(c4ccc(OC)cc4)CC3)c2c1C | i | i | -2.8 | i | i | i | i | i
COc1ccc(NC(=O)COc2ccccc2C)cc1S(=O)(=O)N1CCCCC1 | i | i | -9.5 | i | i | / | / | /
CC1CCCC(NC(=O)C2CCCN2S(=O)(=O)c2cccc3nsnc23)C1C (centres undefined) | i | i | -4.7 | i | i | / | / | /
O=C(Nc1ccc(C(F)(F)F)cc1)c1ccccc1-n1cnnn1 | / | i | / | / | / | / | / | /
Cc1cccc(C(=O)N[C@@H](C)C(=O)N2CCN(c3ncccn3)CC2)c1 | / | i | / | / | / | / | / | /
COc1ccccc1NC(=O)CNC(c1ccccc1)c1ccccc1 | i | i | -7.8 | i | i | / | / | /
Cc1ccc(-c2[nH]ncc2/C=C(\C#N)C(=O)NC2CCCCC2)cc1 | i | i | -12.0 | i | i | i | i | i
CC(C)(C)C(O)(CC#CCN1CCCC1)c1ccccc1 (centres undefined) | i | i | -13.9 | i | i | / | / | /
CC1(C)CC2(CC(c3ccccc3)c3ccc(O)cc3O2)NC(=S)N1 (centres undefined) | i | i | -14.9 | i | i | / | / | /
COC(=O)NCC(C)OC(=O)Nc1cccc(Cl)c1 (centres undefined) | i | i | -8.4 | i | i | / | / | /
c1ccc(Cn2nnc(CNc3ccccc3)c2-c2c(CNc3ccccc3)nnn2Cc2ccccc2)cc1 | i | i | -7.0 | -17.2* | i | 63.5%* | i | 36.5%*
CCn1nnc(NC(=O)COc2ccc([N+](=O)[O-])cc2)n1 | i | i | -10.6 | i | i | / | / | /
O=C(CCS(=O)(=O)c1ccccc1)Nc1ccc(Cl)cn1 | i | i | -4.1 | i | i | / | / | /
SMILES | KCNQ1 act | KCNK3 block | hERG rescue | KCNK9 inh | KCNQ1 inh | KCNK9 block conf | Kir21 sel | HEK293 Tl ctr
COc1ccccc1N1CCN(CC(=O)Nc2c(C)n(C)n(-c3ccccc3)c2=O)CC1 | i | i | -10.7 | i | i | / | / | /
Cc1cc(/C=C2\SC(=S)N(C)C2=O)c(C)n1-c1ccccc1O | i | i | -16.5 | i | i | / | / | /
CN(C)c1ccc(-c2c(-c3ccc4c(c3)OCO4)noc2-c2ccsc2)cn1 | i | i | -18.9 | -8.67* | i | 49.5%* | i | 47.0%*
CCOC(=O)C1CN(S(=O)(=O)c2ccccc2)CCN1S(=O)(=O)c1ccccc1 (centres undefined) | i | i | -8.1 | i | i | / | / | /
O=C(/C=C/c1ccccc1O)c1ccco1 | i | i | -1.0 | i | i | / | / | /
COC(=O)c1cc(S(=O)(=O)N2CCCC(C)C2)cn1C (centres undefined) | i | i | -3.2 | i | i | / | / | /
O=C(CSc1nc2ccccc2nc1N1CCCC1)Nc1ccc(Cl)cc1 | i | i | -11.8 | i | i | / | / | /
CCN(CC)c1ccc(CNc2ccc(Br)cn2)cc1 | i | i | -6.7 | i | i | i | i | i
CCOC(=O)c1cnc2c(-c3ccccc3)c(-c3ccccc3)nn2c1C | i | i | -7.7 | i | i | / | / | /
Cc1cc(C)cc(CC2CC(=O)N(c3ccc([N+](=O)[O-])cc3)C2=O)c1 (centres undefined) | i | i | -7.9 | i | i | / | / | /
CCc1cccc(C)c1NC(=O)CN(C)S(=O)(=O)c1ccc(-c2ccc(=O)[nH]n2)s1 | i | i | -1.6 | i | i | / | / | /
CC(Cc1ccsc1)NC(=O)CCc1nnc(CCc2ccccc2)o1 (centres undefined) | i | i | -7.2 | i | i | / | / | /
C#CCOCCOCCOCCNc1nc(N2CCN(C(=O)[C@H](CCC(=O)O)n3cc(C(N)CC(C)C)nn3)CC2)nc(N2CCN(C(=O)[C@H](CCC(=O)O)n3cc(C(N)[C@H](C)CC)nn3)CC2)n1 (some centres undefined) | i | i | -5.0 | i | i | / | / | /
C=CCCC(=O)Nc1nc(C)c(-c2csc(Nc3cccc(OC)c3)n2)s1 | i | i | -2.9 | i | i | / | / | /
O=C(Nc1ccccc1)c1ccc(S(=O)(=O)NCc2ccco2)cc1 | i | i | -6.7 | i | i | / | / | /
CCOc1ccccc1N(C)C(=O)CCS(=O)(=O)c1ccc2c(c1)NC(=O)CO2 | i | i | -4.5 | i | i | / | / | /
COc1ccc2nc(SCC(=O)Nc3cc(C)on3)[nH]c2c1 | i | i | -13.7 | i | i | / | / | /
O=c1c2c(c(-c3ccccc3)nn1Cc1ccccc1)CCCC2 | i | i | -0.1 | i | i | i | i | 27.5%*
